Legend:
[1] = Antitumor activity against human Calu3 cells xenografted in BALB/cA mouse assessed as tumor growth inhibition at 200 mg/kg, po; format: functional; settings: Calu-3, read-out: TGI
Outline: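 Female BALB/cA nude mice, 6–7 weeks old, implanted s.c. on midright side with 2×10^6 Calu-3 cells in 0.2 ml PBS. Grouped at 60–150 mm³ tumour volume (6 per treated group, 12 vehicle). Oral dosing in 0.5% CMC with 0.1% Tween-80. Caliper volume = L×W²×0.5; inhibition = (1 − T/C)×100% on relative tumour volume; weight tracked for 21 d.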

[2] = molecular target: Receptor tyrosine-protein kinase erbB-2 (Homo sapiens, UniProt P04626); assay: Inhibition of HER2 (unknown origin) assessed as reduction in autophosphorylation by ELISA method
Outline: (§1)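 Phosphotyrosine ELISA with purified kinase (20 ng) and 5 µM ATP in buffer (50 mM HEPES pH 7.4, 20 mM MgCl2, 0.1 mM MnCl2, 0.2 mM Na3VO4, 1 mM DTT), 1 h at 37 °C, DMSO ≤1%. Detection by PY99 antibody, then HRP anti-mouse IgG with o-phenylenediamine, A490. IC50 by Logit from at least three independent tests.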

[3] = molecular target: Platelet-derived growth factor receptor beta (Homo sapiens, UniProt P09619); assay: Inhibition of PDGFRbeta (unknown origin) by ELISA method; outline: as §1
[4] = molecular target: Epidermal growth factor receptor (Homo sapiens, UniProt P00533); assay: Inhibition of HER1 (unknown origin) assessed as reduction in autophosphorylation by ELISA method
[5] = Cytotoxicity against human SKBR3 cells assessed as inhibition of cell growth after 72 hrs by sulforhodamine B assay; format: functional, cell-based; settings: SK-BR-3, 72 h
Outline: (§2)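 Cells grown in RPMI-1640 with 5% FBS and plated at 5.0×10^4/ml. Next day exposed to 0.5–5000 ng/ml for 3 days. Survival read by sulforhodamine B staining. IC50 taken from growth curves; mean of at least three determinations.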

A-431 = assay: Cytotoxicity against human A431 cells assessed as inhibition of cell growth after 72 hrs by sulforhodamine B assay; format: functional, cell-based; settings: A-431, 72 h; outline: as §2
Mus musculus = assay: Toxicity in human Calu3 cells xenografted BALB/cA mouse assessed as body weight loss at 200 mg/kg, po measured every other day for 21 days; format: organism-based, Calu-3; design: dose 200 mg/kg, route oral; settings: in vivo, 504 h
Outline: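 Female BALB/cA nude mice, 6–7 weeks old, implanted s.c. on the mid-right flank with 2×10^6 Calu-3 cells in 0.2 ml PBS. At 60–150 mm³ tumour volume, mice randomised into six per treatment group (twelve vehicle controls). Oral dosing in 0.5% CMC aqueous solution with 0.1% Tween-80. Body weight recorded every other day for 21 d.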

BT-474 = assay: Cytotoxicity against human BT474 cells assessed as inhibition of cell growth after 72 hrs by sulforhodamine B assay; format: functional, cell-based; settings: BT-474, 72 h; outline: as §2
[6] = molecular target: Mast/stem cell growth factor receptor Kit (Homo sapiens, UniProt P10721); assay: Inhibition of c-KIT (unknown origin) by ELISA method; outline: as §1
[7] = molecular target: Vascular endothelial growth factor receptor 2 (Homo sapiens, UniProt P35968); assay: Inhibition of KDR (unknown origin) by ELISA method; outline: as §1
MCF7 = assay: Cytotoxicity against human MCF7 cells assessed as inhibition of cell growth after 72 hrs by sulforhodamine B assay; format: functional, cell-based; settings: MCF7, 72 h; outline: as §2
NCI-H460 = assay: cells; settings: Homo sapiens, NCI-H460, 72 h
cells [8] = settings: Homo sapiens, Calu-3, 72 h
MDA-MB-231 = assay: cells; settings: Homo sapiens, MDA-MB-231, 72 h
cells [9] = settings: Homo sapiens, SK-OV-3, 72 h
[10] = Tmax in Beagle dog at 240 mg/kg, po administered as single dose measured after 0.25 to 24 hrs post dose by LC/MS/MS method; format: ADME, organism-based, Canis lupus familiaris; design: dose 240 mg/kg, route oral; settings: in vivo
Outline: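 Beagle dogs (n = 6), single oral gavage dose of 240 mg/kg. Plasma levels measured by validated LC/MS/MS. Tmax read directly from the concentration-time data.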

[11] = Cmax in Beagle dog at 240 mg/kg, po administered as single dose measured after 0.25 to 24 hrs post dose by LC/MS/MS method; format: ADME, organism-based, Canis lupus familiaris; design: dose 240 mg/kg, route oral; settings: in vivo
Outline: (§3)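 Single oral gavage of 240 mg/kg to beagle dogs (n = 6). Blood sampled at 0.25–24 h, kept on ice, centrifuged within 1 h (1000 × g, 4 °C, 15 min), plasma stored at −20 °C. Drug quantified by validated LC/MS/MS. AUC0–24 from non-compartmental analysis; Cmax and MRT taken directly from concentration–time data.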

MDA-MB-453 = assay: cells; settings: Homo sapiens, MDA-MB-453, 72 h
[12] = AUC (0 to 24 hrs) in Beagle dog at 240 mg/kg, po administered as single dose measured after 0.25 to 24 hrs post dose by LC/MS/MS method; format: ADME, organism-based, Canis lupus familiaris; design: time < 24 hr, dose 240 mg/kg, route oral; settings: plasma; outline: as §3
MRC5 = assay: cells; settings: Homo sapiens, MRC5, 72 h
[13] = Mean residence time in Beagle dog at 240 mg/kg, po administered as single dose measured after 0.25 to 24 hrs post dose by LC/MS/MS method; format: ADME, organism-based, Canis lupus familiaris; design: dose 240 mg/kg, route oral; settings: in vivo; outline: as §3

Mast/stem cell growth factor receptor Kit, sequence (P10721 whole entry): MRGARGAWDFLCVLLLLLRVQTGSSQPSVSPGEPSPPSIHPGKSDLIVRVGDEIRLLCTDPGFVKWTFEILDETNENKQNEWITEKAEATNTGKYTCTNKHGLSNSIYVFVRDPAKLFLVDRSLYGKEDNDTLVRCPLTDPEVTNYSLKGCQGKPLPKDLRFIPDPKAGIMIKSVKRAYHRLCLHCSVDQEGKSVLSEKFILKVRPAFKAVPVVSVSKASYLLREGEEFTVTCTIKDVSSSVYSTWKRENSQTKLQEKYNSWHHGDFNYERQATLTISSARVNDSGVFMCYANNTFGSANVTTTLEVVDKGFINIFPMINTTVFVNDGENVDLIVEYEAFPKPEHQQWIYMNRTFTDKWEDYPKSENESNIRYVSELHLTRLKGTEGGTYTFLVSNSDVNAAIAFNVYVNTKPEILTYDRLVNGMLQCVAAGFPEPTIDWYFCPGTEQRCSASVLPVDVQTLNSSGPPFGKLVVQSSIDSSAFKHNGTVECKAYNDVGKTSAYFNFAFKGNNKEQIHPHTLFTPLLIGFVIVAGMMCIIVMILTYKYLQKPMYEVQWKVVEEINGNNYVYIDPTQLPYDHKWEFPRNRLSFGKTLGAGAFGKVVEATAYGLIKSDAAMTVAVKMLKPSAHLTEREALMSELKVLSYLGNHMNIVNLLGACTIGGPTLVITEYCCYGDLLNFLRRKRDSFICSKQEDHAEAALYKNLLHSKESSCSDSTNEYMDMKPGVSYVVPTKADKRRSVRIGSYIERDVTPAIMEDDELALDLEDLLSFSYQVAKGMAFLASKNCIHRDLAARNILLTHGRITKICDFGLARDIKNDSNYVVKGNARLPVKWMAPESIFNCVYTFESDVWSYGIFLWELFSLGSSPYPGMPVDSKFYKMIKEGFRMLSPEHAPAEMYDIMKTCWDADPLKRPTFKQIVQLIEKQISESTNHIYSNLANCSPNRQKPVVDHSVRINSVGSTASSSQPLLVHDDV
Platelet-derived growth factor receptor beta, sequence (P09619 whole entry): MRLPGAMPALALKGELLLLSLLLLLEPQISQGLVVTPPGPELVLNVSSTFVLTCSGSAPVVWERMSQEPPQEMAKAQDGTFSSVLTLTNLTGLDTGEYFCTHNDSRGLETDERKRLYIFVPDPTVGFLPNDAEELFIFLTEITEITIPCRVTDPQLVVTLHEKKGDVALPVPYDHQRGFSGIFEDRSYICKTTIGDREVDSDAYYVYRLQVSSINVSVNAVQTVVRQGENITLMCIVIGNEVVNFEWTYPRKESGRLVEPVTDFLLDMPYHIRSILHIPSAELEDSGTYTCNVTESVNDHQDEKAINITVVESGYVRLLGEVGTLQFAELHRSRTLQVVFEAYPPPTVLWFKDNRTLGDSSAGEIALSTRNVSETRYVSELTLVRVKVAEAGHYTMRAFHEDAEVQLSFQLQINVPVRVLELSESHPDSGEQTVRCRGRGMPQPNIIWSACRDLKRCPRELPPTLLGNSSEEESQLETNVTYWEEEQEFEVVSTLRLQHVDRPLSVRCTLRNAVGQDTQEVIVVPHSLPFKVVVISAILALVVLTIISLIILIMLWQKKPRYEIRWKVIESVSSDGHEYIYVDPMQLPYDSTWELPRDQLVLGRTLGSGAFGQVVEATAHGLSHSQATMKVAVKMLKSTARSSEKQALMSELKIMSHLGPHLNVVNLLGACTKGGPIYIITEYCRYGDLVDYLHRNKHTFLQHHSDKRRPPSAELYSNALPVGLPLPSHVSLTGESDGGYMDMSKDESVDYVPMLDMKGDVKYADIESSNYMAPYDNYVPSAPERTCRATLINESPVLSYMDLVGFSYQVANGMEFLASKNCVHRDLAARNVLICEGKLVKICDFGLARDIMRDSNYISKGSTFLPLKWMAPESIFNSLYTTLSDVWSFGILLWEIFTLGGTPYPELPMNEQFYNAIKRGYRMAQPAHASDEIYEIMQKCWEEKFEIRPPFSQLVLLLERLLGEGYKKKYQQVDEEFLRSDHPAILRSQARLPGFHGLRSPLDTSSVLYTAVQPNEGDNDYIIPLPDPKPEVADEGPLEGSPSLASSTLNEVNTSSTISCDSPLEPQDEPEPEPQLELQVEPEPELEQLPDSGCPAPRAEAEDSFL
Receptor tyrosine-protein kinase erbB-2, sequence (P04626 whole entry): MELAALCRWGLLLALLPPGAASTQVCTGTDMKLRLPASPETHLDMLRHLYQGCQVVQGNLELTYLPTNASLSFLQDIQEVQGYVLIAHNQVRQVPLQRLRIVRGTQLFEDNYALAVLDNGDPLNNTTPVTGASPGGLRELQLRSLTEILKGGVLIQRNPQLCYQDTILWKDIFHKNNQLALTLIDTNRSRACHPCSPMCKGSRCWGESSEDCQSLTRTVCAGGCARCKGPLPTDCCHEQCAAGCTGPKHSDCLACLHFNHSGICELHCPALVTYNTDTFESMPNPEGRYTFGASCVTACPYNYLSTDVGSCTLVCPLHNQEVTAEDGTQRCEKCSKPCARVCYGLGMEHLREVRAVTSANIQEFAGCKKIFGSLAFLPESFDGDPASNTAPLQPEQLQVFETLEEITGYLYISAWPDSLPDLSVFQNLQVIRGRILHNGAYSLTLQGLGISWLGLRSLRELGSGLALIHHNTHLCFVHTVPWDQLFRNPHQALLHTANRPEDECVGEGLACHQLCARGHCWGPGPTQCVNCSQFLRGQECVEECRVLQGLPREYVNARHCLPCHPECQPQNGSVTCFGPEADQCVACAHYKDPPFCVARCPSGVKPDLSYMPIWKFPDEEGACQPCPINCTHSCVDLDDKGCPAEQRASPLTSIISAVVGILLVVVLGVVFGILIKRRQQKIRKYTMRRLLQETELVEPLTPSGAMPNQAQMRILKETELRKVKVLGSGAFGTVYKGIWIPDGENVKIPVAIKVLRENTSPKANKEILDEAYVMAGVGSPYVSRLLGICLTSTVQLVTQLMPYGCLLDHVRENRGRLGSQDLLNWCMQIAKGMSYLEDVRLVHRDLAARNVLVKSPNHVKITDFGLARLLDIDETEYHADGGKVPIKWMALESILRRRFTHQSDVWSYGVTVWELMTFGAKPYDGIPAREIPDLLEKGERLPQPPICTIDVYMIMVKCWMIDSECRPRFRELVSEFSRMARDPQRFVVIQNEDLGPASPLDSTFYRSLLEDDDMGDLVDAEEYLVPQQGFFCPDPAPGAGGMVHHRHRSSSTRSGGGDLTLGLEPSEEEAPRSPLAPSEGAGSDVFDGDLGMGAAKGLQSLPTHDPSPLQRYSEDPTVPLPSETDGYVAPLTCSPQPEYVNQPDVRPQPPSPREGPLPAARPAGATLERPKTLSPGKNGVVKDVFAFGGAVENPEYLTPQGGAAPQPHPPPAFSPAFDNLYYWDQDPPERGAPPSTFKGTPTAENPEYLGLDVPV
Epidermal growth factor receptor, sequence (P00533 whole entry): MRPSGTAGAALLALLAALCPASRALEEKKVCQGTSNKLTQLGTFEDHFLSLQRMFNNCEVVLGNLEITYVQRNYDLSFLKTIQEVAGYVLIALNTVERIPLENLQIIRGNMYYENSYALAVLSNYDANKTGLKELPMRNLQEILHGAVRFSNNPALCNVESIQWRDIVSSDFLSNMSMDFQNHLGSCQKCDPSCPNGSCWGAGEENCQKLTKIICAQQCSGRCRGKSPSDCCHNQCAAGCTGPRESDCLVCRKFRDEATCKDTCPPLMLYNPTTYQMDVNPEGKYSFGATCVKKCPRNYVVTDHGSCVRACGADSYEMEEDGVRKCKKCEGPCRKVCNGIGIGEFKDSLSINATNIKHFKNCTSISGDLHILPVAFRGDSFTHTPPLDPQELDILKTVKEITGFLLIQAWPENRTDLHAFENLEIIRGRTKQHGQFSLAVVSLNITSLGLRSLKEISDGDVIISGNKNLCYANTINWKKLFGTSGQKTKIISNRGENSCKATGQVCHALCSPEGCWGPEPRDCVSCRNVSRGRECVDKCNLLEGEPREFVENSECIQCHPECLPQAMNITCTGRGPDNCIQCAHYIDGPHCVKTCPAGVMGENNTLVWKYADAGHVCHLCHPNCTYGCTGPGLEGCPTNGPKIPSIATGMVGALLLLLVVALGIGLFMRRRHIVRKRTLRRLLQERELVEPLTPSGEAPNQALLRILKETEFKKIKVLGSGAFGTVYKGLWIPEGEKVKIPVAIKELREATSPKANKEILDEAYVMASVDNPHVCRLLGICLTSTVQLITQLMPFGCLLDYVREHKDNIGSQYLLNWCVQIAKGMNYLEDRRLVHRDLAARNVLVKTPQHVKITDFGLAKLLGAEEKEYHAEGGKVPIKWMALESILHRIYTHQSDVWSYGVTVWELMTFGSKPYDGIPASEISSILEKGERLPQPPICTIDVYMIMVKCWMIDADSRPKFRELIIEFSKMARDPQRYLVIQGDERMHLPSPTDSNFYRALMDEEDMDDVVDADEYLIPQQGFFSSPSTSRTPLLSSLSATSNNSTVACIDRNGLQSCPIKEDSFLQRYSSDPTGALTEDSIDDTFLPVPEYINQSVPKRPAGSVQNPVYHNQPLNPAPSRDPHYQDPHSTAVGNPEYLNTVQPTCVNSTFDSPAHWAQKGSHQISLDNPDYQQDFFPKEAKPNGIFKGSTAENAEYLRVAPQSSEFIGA

IC50 [2] | IC50 [3] | IC50 [4] | IC50 [6] | IC50 [7] | SMILES | IC50 [5] | IC50 (A-431) | IC50 (BT-474) | IC50 (MCF7) | further results
3.6 nM | > 200000 nM | 6.8 nM | > 200000 nM | > 200000 nM | CN(C)C(CS(C)(=O)=O)c1ccc(-c2ccc3ncnc(Nc4ccc(OCc5cccc(F)c5)c(Cl)c4)c3c2)o1 (racemic) | 36.2 nM | 604 nM | 48.6 nM | 6120 nM | inhibition in vivo at 200 mg/kg [1]: 58%; Activity (Mus musculus): Non-toxic
1 nM | > 200000 nM | 34.8 nM | > 200000 nM | > 200000 nM | CNC(CS(C)(=O)=O)c1ccc(-c2ccc3ncnc(Nc4ccc(OCc5cccc(F)c5)c(Cl)c4)c3c2)o1 (racemic) | 30.1 nM | 648 nM | 76.8 nM | 6520 nM | –
164 nM | > 200000 nM | 92.8 nM | > 200000 nM | > 200000 nM | CCCCOC(=O)N[C@H](CS(C)(=O)=O)c1ccc(-c2ccc3ncnc(Nc4ccc(OCc5cccc(F)c5)c(Cl)c4)c3c2)o1 | 702 nM | 1090 nM | 1000 nM | 9210 nM | –
152 nM | > 200000 nM | 89.6 nM | > 200000 nM | > 200000 nM | CCOC(=O)N[C@H](CS(C)(=O)=O)c1ccc(-c2ccc3ncnc(Nc4ccc(OCc5cccc(F)c5)c(Cl)c4)c3c2)o1 | 106 nM | 884 nM | 120 nM | 8930 nM | –
52.2 nM | > 200000 nM | 28.7 nM | > 200000 nM | > 200000 nM | CS(=O)(=O)CCNC(CS(C)(=O)=O)c1ccc(-c2ccc3ncnc(Nc4ccc(OCc5cccc(F)c5)c(Cl)c4)c3c2)o1 (racemic) | 123 nM | 684 nM | 104 nM | 7010 nM | –
158 nM | > 200000 nM | 110 nM | > 200000 nM | > 200000 nM | CCCCCCOC(=O)N[C@H](CS(C)(=O)=O)c1ccc(-c2ccc3ncnc(Nc4ccc(OCc5cccc(F)c5)c(Cl)c4)c3c2)o1 | 1050 nM | 1200 nM | 1920 nM | > 10000 nM | –
2.9 nM | > 200000 nM | 10.8 nM | > 200000 nM | > 200000 nM | CS(=O)(=O)C[C@@H](N)c1ccc(-c2ccc3ncnc(Nc4ccc(OCc5cccc(F)c5)c(Cl)c4)c3c2)o1 | 21 nM | 663 nM | 69.2 nM | 6830 nM | IC50 (NCI-H460): > 100000 nM; IC50 (cells [8]): 220 nM; IC50 (MDA-MB-231): > 100000 nM; IC50 (cells [9]): 410 nM; Tmax [10]: 5 h; Cmax [11]: 2100 ng/mL; IC50 (MDA-MB-453): 240 nM; AUC(0-t) at 24 h [12]: 20300 ng·h/mL; IC50 (MRC5): > 100000 nM; MRT [13]: 6.8 h
58.6 nM | > 200000 nM | 77.2 nM | > 200000 nM | > 200000 nM | CS(=O)(=O)CC(NC1CCCCC1)c1ccc(-c2ccc3ncnc(Nc4ccc(OCc5cccc(F)c5)c(Cl)c4)c3c2)o1 (racemic) | 162 nM | 773 nM | 174 nM | 9130 nM | –
10.6 nM | > 200000 nM | 13.5 nM | > 200000 nM | > 200000 nM | CS(=O)(=O)C[C@H](N)c1ccc(-c2ccc3ncnc(Nc4ccc(OCc5cccc(F)c5)c(Cl)c4)c3c2)o1 | 84.1 nM | 632 nM | 116 nM | 9340 nM | –
15.5 nM | > 200000 nM | 14.7 nM | > 200000 nM | > 200000 nM | CCNC(CS(C)(=O)=O)c1ccc(-c2ccc3ncnc(Nc4ccc(OCc5cccc(F)c5)c(Cl)c4)c3c2)o1 (racemic) | 33.9 nM | 884 nM | 109 nM | 8730 nM | –
3.4 nM | > 200000 nM | 17.6 nM | > 200000 nM | > 200000 nM | CS(=O)(=O)CC(N)c1ccc(-c2ccc3ncnc(Nc4ccc(OCc5cccc(F)c5)c(Cl)c4)c3c2)o1 (racemic) | 26.6 nM | 683 nM | 75.4 nM | 6620 nM | –
26.1 nM | > 200000 nM | 30.4 nM | > 200000 nM | > 200000 nM | CN(C)[C@@H](CS(C)(=O)=O)c1ccc(-c2ccc3ncnc(Nc4ccc(OCc5cccc(F)c5)c(Cl)c4)c3c2)o1 | 27.8 nM | 768 nM | 83.2 nM | 6670 nM | –
48.3 nM | > 200000 nM | – | > 200000 nM | > 200000 nM | CC(C)NC(CS(C)(=O)=O)c1ccc(-c2ccc3ncnc(Nc4ccc(OCc5cccc(F)c5)c(Cl)c4)c3c2)o1 (racemic) | 101 nM | 623 nM | 94.4 nM | 6110 nM | –

Source: ChEMBL document CHEMBL3352165 (Eur J Med Chem, 2014)
